Experimental data taken from ChEMBL document CHEMBL4689842, “EUbOPEN Chemogenomics Library wave 1” (2021).

System: HEK-293T
Experiment: Multiplex assay against HEK293T;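 for Population Tubulin-Different-Phenotype (%): share of the cells with healthy nuclei that show this phenotype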
Assay type: toxicity, cell-based
Conditions: human
In short: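 On a CQ1 microscope at 37°C and 5% CO2, live cells were imaged after compound addition. They had been stained at seeding with Hoechst33342, BioTracker Green Microtubule Cytoskeleton Dye, MitoTracker Red and Annexin V Alexa Fluor 680. CellPathfinder machine-learning gating assigned cells to Hoechst high-intensity objects or normal cells, normal cells to healthy, pyknosed or fragmented nuclei, and pyknosed cells to mitotic or apoptotic. Tubulin, mitochondrial-mass and membrane-permeability phenotypes are per cents of healthy-nucleus cells.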

[1] = 12 h, 1 µM, compound concentration 1 uM, replicate 1
[2] = 12 h, 1 µM, compound concentration 1 uM, replicate 2
[3] = 12 h, 10 µM, compound concentration 10 uM, replicate 1
[4] = 12 h, 10 µM, compound concentration 10 uM, replicate 2
[5] = 24 h, 1 µM, compound concentration 1 uM, replicate 1
[6] = 24 h, 1 µM, compound concentration 1 uM, replicate 2
[7] = 24 h, 10 µM, compound concentration 10 uM, replicate 1
[8] = 24 h, 10 µM, compound concentration 10 uM, replicate 2
[9] = 48 h, 1 µM, compound concentration 1 uM, replicate 1
[10] = 48 h, 1 µM, compound concentration 1 uM, replicate 2
[11] = 48 h, 10 µM, compound concentration 10 uM, replicate 1
[12] = 48 h, 10 µM, compound concentration 10 uM, replicate 2

With O=C1NC(=O)C(c2cnc3ccccn23)=C1c1cn2c3c(cc(F)cc13)CN(C(=O)N1CCCCC1)CC2 [LY-2090314] the “Population Apoptotic (%)” value [1] was 46%, the “Population Fragmented Nuclei (%)” value [1] was 8% and the “Population Healthy Nuclei (%)” value [1] was 18%. For the same molecule, the “Population Hoechst High Intensity Objects (%)” value [1] was 16%, the “Population Membrane Permeable-Phenotype (%)” value [1] was 10% and the “Population Mitochondria Different-Phenotype (%)” value [1] was 93%. The “Population Mitotic Cells (%)” value [1] was 53%, the “Population Normal (%)” value [1] was 83% and the “Population Pyknosed Nuclei (%)” value [1] was 73%. For the same molecule, the “Population Tubulin-Different-Phenotype (%)” value [1] was 89%, the “Total Cell Count” value [1] was 191 and the “Population Apoptotic (%)” value [2] was 26%. For the same molecule, the “Population Fragmented Nuclei (%)” value [2] was 6%, the “Population Healthy Nuclei (%)” value [2] was 31% and the “Population Hoechst High Intensity Objects (%)” value [2] was 7%. For the same molecule, the “Population Membrane Permeable-Phenotype (%)” value [2] was 16%, the “Population Mitochondria Different-Phenotype (%)” value [2] was 51% and the “Population Mitotic Cells (%)” value [2] was 73%. The “Population Normal (%)” value [2] was 92%, the “Population Pyknosed Nuclei (%)” value [2] was 62% and the “Population Tubulin-Different-Phenotype (%)” value [2] was 61%. The “Total Cell Count” value [2] was 210, the “Population Apoptotic (%)” value [3] was 76% and the “Population Fragmented Nuclei (%)” value [3] was 8%. The “Population Healthy Nuclei (%)” value [3] was 18%, the “Population Hoechst High Intensity Objects (%)” value [3] was 17% and the “Population Membrane Permeable-Phenotype (%)” value [3] was 0%. For the same molecule, the “Population Mitochondria Different-Phenotype (%)” value [3] was 100%, the “Population Mitotic Cells (%)” value [3] was 23% and the “Population Normal (%)” value [3] was 82%. The “Population Pyknosed Nuclei (%)” value [3] was 73%, the “Population Tubulin-Different-Phenotype (%)” value [3] was 96% and the “Total Cell Count” value [3] was 186. The “Population Apoptotic (%)” value [4] was 58%, the “Population Fragmented Nuclei (%)” value [4] was 6% and the “Population Healthy Nuclei (%)” value [4] was 5%. For the same molecule, the “Population Hoechst High Intensity Objects (%)” value [4] was 8%, the “Population Membrane Permeable-Phenotype (%)” value [4] was 14% and the “Population Mitochondria Different-Phenotype (%)” value [4] was 85%. For the same molecule, the “Population Mitotic Cells (%)” value [4] was 41%, the “Population Normal (%)” value [4] was 91% and the “Population Pyknosed Nuclei (%)” value [4] was 87%. The “Population Tubulin-Different-Phenotype (%)” value [4] was 85%, the “Total Cell Count” value [4] was 135 and the “Population Apoptotic (%)” value [5] was 53%. The “Population Fragmented Nuclei (%)” value [5] was 13%, the “Population Healthy Nuclei (%)” value [5] was 26% and the “Population Hoechst High Intensity Objects (%)” value [5] was 17%. For the same molecule, the “Population Membrane Permeable-Phenotype (%)” value [5] was 6%, the “Population Mitochondria Different-Phenotype (%)” value [5] was 93% and the “Population Mitotic Cells (%)” value [5] was 46%. The “Population Normal (%)” value [5] was 82%, the “Population Pyknosed Nuclei (%)” value [5] was 59% and the “Population Tubulin-Different-Phenotype (%)” value [5] was 79%. For the same molecule, the “Total Cell Count” value [5] was 198, the “Population Apoptotic (%)” value [6] was 29% and the “Population Fragmented Nuclei (%)” value [6] was 5%. For the same molecule, the “Population Healthy Nuclei (%)” value [6] was 44%, the “Population Hoechst High Intensity Objects (%)” value [6] was 6% and the “Population Membrane Permeable-Phenotype (%)” value [6] was 8%. The “Population Mitochondria Different-Phenotype (%)” value [6] was 42%, the “Population Mitotic Cells (%)” value [6] was 70% and the “Population Normal (%)” value [6] was 93%. The “Population Pyknosed Nuclei (%)” value [6] was 50%, the “Population Tubulin-Different-Phenotype (%)” value [6] was 66% and the “Total Cell Count” value [6] was 256. The “Population Apoptotic (%)” value [7] was 86%, the “Population Healthy Nuclei (%)” value [7] was 38% and the “Population Hoechst High Intensity Objects (%)” value [7] was 14%. For the same molecule, the “Population Membrane Permeable-Phenotype (%)” value [7] was 1%, the “Population Mitotic Cells (%)” value [7] was 13% and the “Population Normal (%)” value [7] was 85%. The “Population Pyknosed Nuclei (%)” value [7] was 52%, the “Total Cell Count” value [7] was 187 and the “Population Apoptotic (%)” value [8] was 77%. For the same molecule, the “Population Fragmented Nuclei (%)” value [8] was 8%, the “Population Healthy Nuclei (%)” value [8] was 30% and the “Population Hoechst High Intensity Objects (%)” value [8] was 8%. The “Population Membrane Permeable-Phenotype (%)” value [8] was 2%, the “Population Mitochondria Different-Phenotype (%)” value [8] was 100% and the “Population Mitotic Cells (%)” value [8] was 22%. For the same molecule, the “Population Normal (%)” value [8] was 91%, the “Population Pyknosed Nuclei (%)” value [8] was 61% and the “Population Tubulin-Different-Phenotype (%)” value [8] was 95%. The “Total Cell Count” value [8] was 148, the “Population Apoptotic (%)” value [9] was 52% and the “Population Fragmented Nuclei (%)” value [9] was 15%. The “Population Healthy Nuclei (%)” value [9] was 39%, the “Population Hoechst High Intensity Objects (%)” value [9] was 14% and the “Population Membrane Permeable-Phenotype (%)” value [9] was 1%. The “Population Mitochondria Different-Phenotype (%)” value [9] was 67%, the “Population Mitotic Cells (%)” value [9] was 47% and the “Population Normal (%)” value [9] was 85%. For the same molecule, the “Population Pyknosed Nuclei (%)” value [9] was 44%, the “Population Tubulin-Different-Phenotype (%)” value [9] was 73% and the “Total Cell Count” value [9] was 230. The “Population Apoptotic (%)” value [10] was 29%, the “Population Fragmented Nuclei (%)” value [10] was 3% and the “Population Healthy Nuclei (%)” value [10] was 68%. For the same molecule, the “Population Hoechst High Intensity Objects (%)” value [10] was 8%, the “Population Membrane Permeable-Phenotype (%)” value [10] was 12% and the “Population Mitochondria Different-Phenotype (%)” value [10] was 24%. The “Population Mitotic Cells (%)” value [10] was 70%, the “Population Normal (%)” value [10] was 91% and the “Population Pyknosed Nuclei (%)” value [10] was 27%. The “Population Tubulin-Different-Phenotype (%)” value [10] was 57%, the “Total Cell Count” value [10] was 309 and the “Population Apoptotic (%)” value [11] was 80%. For the same molecule, the “Population Fragmented Nuclei (%)” value [11] was 11%, the “Population Hoechst High Intensity Objects (%)” value [11] was 12% and the “Population Membrane Permeable-Phenotype (%)” value [11] was 0%. For the same molecule, the “Population Mitochondria Different-Phenotype (%)” value [11] was 99%, the “Population Mitotic Cells (%)” value [11] was 19% and the “Population Normal (%)” value [11] was 87%. For the same molecule, the “Population Pyknosed Nuclei (%)” value [11] was 23%, the “Total Cell Count” value [11] was 200 and the “Population Apoptotic (%)” value [12] was 78%. The “Population Fragmented Nuclei (%)” value [12] was 7%, the “Population Healthy Nuclei (%)” value [12] was 65% and the “Population Hoechst High Intensity Objects (%)” value [12] was 5%. The “Population Membrane Permeable-Phenotype (%)” value [12] was 5%, the “Population Mitochondria Different-Phenotype (%)” value [12] was 95% and the “Population Mitotic Cells (%)” value [12] was 21%. The “Population Normal (%)” value [12] was 94%, the “Population Pyknosed Nuclei (%)” value [12] was 27% and the “Population Tubulin-Different-Phenotype (%)” value [12] was 97%. For the same molecule, the “Total Cell Count” value [12] was 159.
For CCc1cccc(CC)c1NC(=O)c1nn(C)c2c1CCc1cnc(Nc3ccc(N4CCN(C)CC4)cc3OC)nc1-2, the “Population Apoptotic (%)” value [1] was 27%, the “Population Fragmented Nuclei (%)” value [1] was 14% and the “Population Healthy Nuclei (%)” value [1] was 18%. The “Population Hoechst High Intensity Objects (%)” value [1] was 18%, the “Population Membrane Permeable-Phenotype (%)” value [1] was 11% and the “Population Mitochondria Different-Phenotype (%)” value [1] was 32%. The “Population Mitotic Cells (%)” value [1] was 72%, the “Population Normal (%)” value [1] was 81% and the “Population Pyknosed Nuclei (%)” value [1] was 67%. The “Population Tubulin-Different-Phenotype (%)” value [1] was 75%, the “Total Cell Count” value [1] was 690 and the “Population Apoptotic (%)” value [2] was 19%. For the same molecule, the “Population Fragmented Nuclei (%)” value [2] was 2%, the “Population Healthy Nuclei (%)” value [2] was 54% and the “Population Hoechst High Intensity Objects (%)” value [2] was 7%. The “Population Membrane Permeable-Phenotype (%)” value [2] was 5%, the “Population Mitochondria Different-Phenotype (%)” value [2] was 69% and the “Population Mitotic Cells (%)” value [2] was 80%. For the same molecule, the “Population Normal (%)” value [2] was 92%, the “Population Pyknosed Nuclei (%)” value [2] was 42% and the “Population Tubulin-Different-Phenotype (%)” value [2] was 97%. For the same molecule, the “Total Cell Count” value [2] was 922, the “Population Apoptotic (%)” value [3] was 19% and the “Population Fragmented Nuclei (%)” value [3] was 11%. The “Population Healthy Nuclei (%)” value [3] was 64%, the “Population Hoechst High Intensity Objects (%)” value [3] was 14% and the “Population Membrane Permeable-Phenotype (%)” value [3] was 13%. The “Population Mitochondria Different-Phenotype (%)” value [3] was 12%, the “Population Mitotic Cells (%)” value [3] was 80% and the “Population Normal (%)” value [3] was 85%. The “Population Pyknosed Nuclei (%)” value [3] was 24%, the “Population Tubulin-Different-Phenotype (%)” value [3] was 54% and the “Total Cell Count” value [3] was 730. For the same molecule, the “Population Apoptotic (%)” value [4] was 5%, the “Population Fragmented Nuclei (%)” value [4] was 3% and the “Population Healthy Nuclei (%)” value [4] was 89%. The “Population Hoechst High Intensity Objects (%)” value [4] was 2%, the “Population Membrane Permeable-Phenotype (%)” value [4] was 8% and the “Population Mitochondria Different-Phenotype (%)” value [4] was 24%. The “Population Mitotic Cells (%)” value [4] was 94%, the “Population Normal (%)” value [4] was 97% and the “Population Pyknosed Nuclei (%)” value [4] was 6%. For the same molecule, the “Population Tubulin-Different-Phenotype (%)” value [4] was 57%, the “Total Cell Count” value [4] was 1395 and the “Population Apoptotic (%)” value [5] was 39%. The “Population Fragmented Nuclei (%)” value [5] was 18%, the “Population Healthy Nuclei (%)” value [5] was 17% and the “Population Hoechst High Intensity Objects (%)” value [5] was 13%. The “Population Membrane Permeable-Phenotype (%)” value [5] was 11%, the “Population Mitochondria Different-Phenotype (%)” value [5] was 41% and the “Population Mitotic Cells (%)” value [5] was 60%. The “Population Normal (%)” value [5] was 86%, the “Population Pyknosed Nuclei (%)” value [5] was 63% and the “Population Tubulin-Different-Phenotype (%)” value [5] was 68%. For the same molecule, the “Total Cell Count” value [5] was 683, the “Population Fragmented Nuclei (%)” value [6] was 3% and the “Population Healthy Nuclei (%)” value [6] was 27%. The “Population Hoechst High Intensity Objects (%)” value [6] was 12%, the “Population Membrane Permeable-Phenotype (%)” value [6] was 3% and the “Population Mitochondria Different-Phenotype (%)” value [6] was 92%. For the same molecule, the “Population Normal (%)” value [6] was 87%, the “Population Pyknosed Nuclei (%)” value [6] was 68% and the “Population Tubulin-Different-Phenotype (%)” value [6] was 89%. The “Total Cell Count” value [6] was 901, the “Population Apoptotic (%)” value [7] was 27% and the “Population Fragmented Nuclei (%)” value [7] was 11%. For the same molecule, the “Population Healthy Nuclei (%)” value [7] was 77%, the “Population Hoechst High Intensity Objects (%)” value [7] was 8% and the “Population Membrane Permeable-Phenotype (%)” value [7] was 20%. The “Population Mitochondria Different-Phenotype (%)” value [7] was 9%, the “Population Mitotic Cells (%)” value [7] was 72% and the “Population Normal (%)” value [7] was 91%. For the same molecule, the “Population Pyknosed Nuclei (%)” value [7] was 10%, the “Population Tubulin-Different-Phenotype (%)” value [7] was 65% and the “Total Cell Count” value [7] was 803. The “Population Apoptotic (%)” value [8] was 11%, the “Population Fragmented Nuclei (%)” value [8] was 8% and the “Population Healthy Nuclei (%)” value [8] was 88%. The “Population Hoechst High Intensity Objects (%)” value [8] was 3%, the “Population Membrane Permeable-Phenotype (%)” value [8] was 13% and the “Population Mitotic Cells (%)” value [8] was 88%. For the same molecule, the “Population Normal (%)” value [8] was 96%, the “Population Pyknosed Nuclei (%)” value [8] was 3% and the “Population Tubulin-Different-Phenotype (%)” value [8] was 62%. The “Total Cell Count” value [8] was 1777.
